Data as given in ChEMBL document CHEMBL1671779, “In vivo trypanosomicidal activity of imidazole- or pyrazole-based benzo[g]phthalazine derivatives against acute and chronic phases of Chagas disease” (J Med Chem, 2011).
The source made the active and inactive calls.

Tested on: Mus musculus
Assay: Toxicity in Trypanosoma cruzi infected BALB/c mouse assessed as lymphocytic infiltration in portal tracts at 5 mg/kg, ip administered 90 days after postinfection by conventional light microscopic analysis
Type: organism-based
Parameters: dose 5 mg/kg, route intraperitoneal
Settings: in vivo, 2160 h
How it was run: (§1)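 Livers of infected mice dosed at 5 mg/kg, examined at 90 days post-infection. Paraffin sections 4–5 μm, stained with Giemsa, H&E and Masson's trichrome. Slides coded for blinded light microscopy, ≥30 fields per slide. Alterations scored 0–5.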

Structure (SMILES) | Activity
Clc1nnc(Nc2cc[nH]n2)c2cc3ccccc3cc12 | Toxic

Tested on: Trypanosoma cruzi
Assay: Effect on metabolic excretion in epimastigotes of Trypanosoma cruzi assessed as lactate excretion level at IC25 concentration after 72 hrs by nuclear magnetic resonance spectroscopy analysis
Type: ADME, organism-based
Settings: not given
How it was run: (§2)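 Epimastigote cultures started at 5 × 10^5 cells/mL and given drug at IC25, 72 h at 28 °C. Excreted metabolites assessed by 1H NMR of spent medium, compared with cell-free medium.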

Structure (SMILES) | Activity
Clc1nnc(Nc2cc[nH]n2)c2cc3ccccc3cc12 | -61%
c1ccc2cc3c(Nc4ccn[nH]4)nnc(Nc4ccn[nH]4)c3cc2c1 [1,4-BIS(3'-PYRAZOLYLAMINO)BENZO[G]PHTHALAZINE] | -55%

Tested on: Trypanosoma cruzi
Assay: Effect on metabolic excretion in epimastigotes of Trypanosoma cruzi assessed as succinate excretion level at IC25 concentration after 72 hrs by nuclear magnetic resonance spectroscopy analysis
Type: ADME, organism-based
Settings: not given
How it was run: as §2

Structure (SMILES) | Activity
Clc1nnc(NCCc2c[nH]cn2)c2cc3ccccc3cc12 | -37%
Clc1nnc(Nc2cc[nH]n2)c2cc3ccccc3cc12 | 27%
c1ccc2cc3c(NCCc4cnc[nH]4)nnc(NCCc4cnc[nH]4)c3cc2c1 | -39%
c1ccc2cc3c(Nc4ccn[nH]4)nnc(Nc4ccn[nH]4)c3cc2c1 [1,4-BIS(3'-PYRAZOLYLAMINO)BENZO[G]PHTHALAZINE] | -24%

Tested on: Trypanosoma cruzi
Assay: Antitrypanosomal activity against trypomastigote of Trypanosoma cruzi infected in BALB/c mouse assessed as reduction of parasitemia at 1 mg/kg, ip for 5 days measured after 40 days postinfection
Type: functional, organism-based
Parameters: dose 1 mg/kg
Settings: not given
How it was run: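 Female BALB/c mice (6–8 weeks, 25–30 g), groups of five, infected ip with 3 × 10^3 metacyclic forms. Dosed 1 mg/kg/day ip for days 7–12 post-infection. Tail blood (5 μL) diluted 1:15 in citrate/lysis buffer pH 7.2; parasites counted in Neubauer chamber; deaths recorded every two days.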

Structure (SMILES) | Activity
Clc1nnc(NCCc2c[nH]cn2)c2cc3ccccc3cc12 | Active
Clc1nnc(Nc2cc[nH]n2)c2cc3ccccc3cc12 | Active

Tested on: Mus musculus
Assay: Toxicity in Trypanosoma cruzi infected BALB/c mouse assessed as lymphocytic infiltration at 5 mg/kg, ip administered 90 days after postinfection by conventional light microscopic analysis
Type: organism-based
Parameters: dose 5 mg/kg, route intraperitoneal
Settings: in vivo, 2160 h
How it was run: as §1

Structure (SMILES) | Activity
Clc1nnc(NCCc2c[nH]cn2)c2cc3ccccc3cc12 | Toxic

Tested on: Vero
Assay: Cytotoxicity against african green monkey Vero cells after 72 hrs by trypan blue assay
Type: cell-based
Settings: Chlorocebus sabaeus
How it was run: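 Vero cells in MEM with 10% inactivated FCS, pH 7.2, 37 °C, 5% CO2. Seeded at 1 × 10^5 cells/mL and grown 2 days, then exposed 72 h to 1, 10, 25, 50 or 100 μM. Viability scored by trypan blue (0.1%) relative to control; IC50 obtained by linear regression.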

Structure (SMILES) | IC50
Clc1nnc(Nc2cc[nH]n2)c2cc3ccccc3cc12 | 133 µM

Tested on: Trypanosoma cruzi
Assay: Effect on metabolic excretion in epimastigotes of Trypanosoma cruzi assessed as malate excretion level at IC25 concentration after 72 hrs by nuclear magnetic resonance spectroscopy analysis
Type: ADME, organism-based
Settings: not given

Structure (SMILES) | Activity
c1ccc2cc3c(Nc4ccn[nH]4)nnc(Nc4ccn[nH]4)c3cc2c1 [1,4-BIS(3'-PYRAZOLYLAMINO)BENZO[G]PHTHALAZINE] | 100%

Tested on: Trypanosoma cruzi
Assay: Effect on metabolic excretion in epimastigotes of Trypanosoma cruzi assessed as acetate excretion level at IC25 concentration after 72 hrs by nuclear magnetic resonance spectroscopy analysis
Type: ADME, organism-based
Settings: not given
How it was run: as §2

Structure (SMILES) | Activity
Clc1nnc(NCCc2c[nH]cn2)c2cc3ccccc3cc12 | -18%
Clc1nnc(Nc2cc[nH]n2)c2cc3ccccc3cc12 | -36%
c1ccc2cc3c(NCCc4cnc[nH]4)nnc(NCCc4cnc[nH]4)c3cc2c1 | -30%

Tested on: Mus musculus
Assay: Toxicity in Trypanosoma cruzi infected BALB/c mouse assessed as hepatic destruction at 5 mg/kg, ip administered 90 days after postinfection by conventional light microscopic analysis
Type: organism-based
Parameters: dose 5 mg/kg, route intraperitoneal
Settings: in vivo, 2160 h
How it was run: as §1

Structure (SMILES) | Activity
Clc1nnc(NCCc2c[nH]cn2)c2cc3ccccc3cc12 | Toxic

Tested on: Trypanosoma cruzi
Assay: Antitrypanosomal activity against Trypanosoma cruzi infected in african green monkey Vero cells assessed as reduction of parasite infection rate at IC25 after 10 days
Type: functional
Parameters: scale not given: the % may be the effect or the level left
Settings: not given
How it was run: (§3)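 Vero cells seeded at 1 × 10^5 cells/well on coverslips and grown 2 days in MEM at 37 °C, 5% CO2. Infected with metacyclic forms at 10:1, obtained by culture in modified Grace's medium at 28 °C for 12 days. Drug present 6 h, then removed by washing; cultures grown 10 days with medium renewed every 48 h. Methanol-fixed, Giemsa-stained; >100 host cells counted; means of four determinations.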

Structure (SMILES) | Activity
Clc1nnc(Nc2cc[nH]n2)c2cc3ccccc3cc12 | 68%

Tested on: Mus musculus
Assay: Toxicity in BALB/c mouse assessed as mortality at 5 mg/kg, ip
Type: organism-based
Parameters: dose 5 mg/kg, route intraperitoneal
Settings: in vivo

Structure (SMILES) | Activity
Clc1nnc(NCCc2c[nH]cn2)c2cc3ccccc3cc12 | Non-toxic
Clc1nnc(Nc2cc[nH]n2)c2cc3ccccc3cc12 | Non-toxic
c1ccc2cc3c(NCCc4cnc[nH]4)nnc(NCCc4cnc[nH]4)c3cc2c1 | Non-toxic
c1ccc2cc3c(Nc4ccn[nH]4)nnc(Nc4ccn[nH]4)c3cc2c1 [1,4-BIS(3'-PYRAZOLYLAMINO)BENZO[G]PHTHALAZINE] | Non-toxic

Tested on: not listed separately
Assay: Selectivity index, ratio of IC50 for african green monkey Vero cells to IC50 for epimastigote of Trypanosoma cruzi Maracay
Type: toxicity, cell-based
Settings: read-out: Selectivity Index

Structure (SMILES) | selectivity ratio
Clc1nnc(Nc2cc[nH]n2)c2cc3ccccc3cc12 | 7.58
c1ccc2cc3c(Nc4ccn[nH]4)nnc(Nc4ccn[nH]4)c3cc2c1 [1,4-BIS(3'-PYRAZOLYLAMINO)BENZO[G]PHTHALAZINE] | 2.99

Tested on: Mus musculus
Assay: Toxicity in Trypanosoma cruzi infected BALB/c mouse assessed as small interstitial hemorrhage at 5 mg/kg, ip administered 90 days after postinfection by conventional light microscopic analysis
Type: organism-based
Parameters: dose 5 mg/kg, route intraperitoneal
Settings: in vivo, 2160 h
How it was run: as §1

Structure (SMILES) | Activity
Clc1nnc(Nc2cc[nH]n2)c2cc3ccccc3cc12 | Toxic

Target: Superoxide dismutase [Cu-Zn] (Homo sapiens, UniProt P00441)
Sequence (P00441 whole entry): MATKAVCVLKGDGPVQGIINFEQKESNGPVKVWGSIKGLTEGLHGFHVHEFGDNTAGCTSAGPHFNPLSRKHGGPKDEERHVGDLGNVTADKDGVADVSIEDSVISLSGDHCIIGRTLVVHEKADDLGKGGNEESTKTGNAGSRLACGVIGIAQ
Assay: Inhibition of human Cu-Zn superoxide dismutase assessed as inhibition of NADPH reduction
Settings: not given
How it was run: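 Human erythrocyte CuZn-SOD, purchased, assayed by NAD(P)H oxidation; 1 U gives 50% inhibition of the rate. Compounds at 1, 10, 25, 50, 100 μM. IC50 by linear regression; five determinations; Newman-Keuls test.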

Structure (SMILES) | IC50
Clc1nnc(NCCc2c[nH]cn2)c2cc3ccccc3cc12 | 787 µM
Clc1nnc(Nc2cc[nH]n2)c2cc3ccccc3cc12 | 103 µM
c1ccc2cc3c(NCCc4cnc[nH]4)nnc(NCCc4cnc[nH]4)c3cc2c1 | 366 µM
c1ccc2cc3c(Nc4ccn[nH]4)nnc(Nc4ccn[nH]4)c3cc2c1 [1,4-BIS(3'-PYRAZOLYLAMINO)BENZO[G]PHTHALAZINE] | 96.6 µM

Tested on: Trypanosoma cruzi
Assay: Antitrypanosomal activity against trypomastigote of Trypanosoma cruzi infected in BALB/c mouse assessed as increase of host survival at 1 mg/kg, ip for 5 days administered 7 days after infection
Type: functional
Settings: not given
How it was run: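 Female BALB/c mice (6-8 weeks, 25-30 g) in groups of five were infected intraperitoneally with T. cruzi metacyclic forms, with circulating parasites confirmed on day 5 by microhematocrit. They were dosed intraperitoneally at 1 mg/kg/day for five consecutive days (days 7-12 post-infection) and compared with infected untreated and uninfected controls. Deaths were recorded every two days.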

Structure (SMILES) | Activity
Clc1nnc(NCCc2c[nH]cn2)c2cc3ccccc3cc12 | Active
Clc1nnc(Nc2cc[nH]n2)c2cc3ccccc3cc12 | Active

Tested on: Trypanosoma cruzi
Assay: Effect on metabolic excretion in epimastigotes of Trypanosoma cruzi assessed as L-alanine excretion level at IC25 concentration after 72 hrs by nuclear magnetic resonance spectroscopy analysis
Type: ADME, organism-based
Settings: not given
How it was run: as §2

Structure (SMILES) | Activity
Clc1nnc(NCCc2c[nH]cn2)c2cc3ccccc3cc12 | 22%
c1ccc2cc3c(NCCc4cnc[nH]4)nnc(NCCc4cnc[nH]4)c3cc2c1 | 35%

Tested on: Trypanosoma cruzi
Assay: Antitrypanosomal activity against epimastigotes of Trypanosoma cruzi assessed as change in ultrastructural morphological changes at IC25 concentration after 72 hrs by transmission electron microscopy
Type: functional, organism-based
Settings: not given
How it was run: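 Epimastigotes at 5 × 10^6 cells/mL cultured with drug at IC25 for 72 h. Pelleted at 400g, washed in PBS, then fixed in 2% formaldehyde-glutaraldehyde in 0.05 M cacodylate pH 7.4 for 2 h at 4 °C before transmission electron microscopy.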

Structure (SMILES) | Activity
Clc1nnc(NCCc2c[nH]cn2)c2cc3ccccc3cc12 | Active
Clc1nnc(Nc2cc[nH]n2)c2cc3ccccc3cc12 | Active

Tested on: Trypanosoma cruzi
Assay: Antitrypanosomal activity against Trypanosoma cruzi infected in african green monkey Vero cells assessed as reduction of trypomastigote number per infected cell at IC25 after 10 days relative to control
Type: functional
Parameters: scale not given: the % may be the effect or the level left
Settings: not given

Structure (SMILES) | Activity
Clc1nnc(Nc2cc[nH]n2)c2cc3ccccc3cc12 | 63%

Tested on: Trypanosoma cruzi
Assay: Antitrypanosomal activity against trypomastigote of Trypanosoma cruzi infected in BALB/c mouse assessed as reduction of anti-Trypanosoma cruzi antibody level at 1 mg/kg, ip qd for 5 days measured after 120 days postinfection by ELISA
Type: functional
Settings: route intraperitoneal
How it was run: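 Female BALB/c mice (6–8 weeks, 25–30 g; groups of four for serology) infected ip with 3 × 10^3 metacyclic forms. Dosed 1 mg/kg/day ip for five consecutive days, days 7–12 post-infection. Sera diluted 1:100 tested by ELISA against soluble T. cruzi epimastigote Fe-SOD antigen at days 40 and 120. Read at 490 nm; cutoff is negative-control mean + 3 SD.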

Structure (SMILES) | deltaA
Clc1nnc(NCCc2c[nH]cn2)c2cc3ccccc3cc12 | -0.076 absorbance units
Clc1nnc(Nc2cc[nH]n2)c2cc3ccccc3cc12 | -0.228 absorbance units

Target: not listed separately
Assay: Inhibition of Trypanosoma cruzi iron superoxide dismutase assessed as inhibition of NADPH reduction
Settings: not given
How it was run: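 Maracay epimastigotes sonicated in sucrose/Tris/EDTA buffer, pH 7.8. Clarified supernatant taken through 35–85% ammonium sulfate cut, then desalted into 20 mM phosphate pH 7.8 with 1 mM EDTA. Activity measured by NAD(P)H oxidation; 1 U gives 50% inhibition of the rate. Compounds at 1, 10, 25, 50, 100 μM. IC50 by linear regression; five determinations; Newman-Keuls test.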

Structure (SMILES) | IC50
Clc1nnc(NCCc2c[nH]cn2)c2cc3ccccc3cc12 | 9.4 µM
Clc1nnc(Nc2cc[nH]n2)c2cc3ccccc3cc12 | 17.2 µM

Tested on: Trypanosoma cruzi
Assay: Antitrypanosomal activity against Trypanosoma cruzi infected in african green monkey Vero cells assessed as reduction of amastigote number per infected cell at IC25 after 10 days relative to control
Type: functional
Parameters: scale not given: the % may be the effect or the level left
Settings: not given
How it was run: as §3

Structure (SMILES) | Activity
Clc1nnc(Nc2cc[nH]n2)c2cc3ccccc3cc12 | 56%

Tested on: Trypanosoma cruzi
Assay: Antitrypanosomal activity against epimastigote of Trypanosoma cruzi Maracay after 72 hrs
Type: functional, organism-based
Settings: not given
How it was run: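 Maracay strain epimastigotes in exponential phase, obtained in NNN medium with MEM and 20% inactivated FBS and then kept in monophasic MTL culture. Seeded at 2 × 10^6 parasites/mL with 1, 10, 25, 50 or 100 μM compound (0.01% DMSO). Parasites counted by Neubauer hemocytometer at 72 h; IC50 derived.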

Structure (SMILES) | IC50
Clc1nnc(Nc2cc[nH]n2)c2cc3ccccc3cc12 | 17.5 µM
